# Test results as given in ChEMBL document CHEMBL3244004, “Potential antitumor agents. 27. Quantitative structure--antileukemic (L1210) activity relationships for the omega-[4-(9-acridinylamino)phenyl]alkanoic acids” (J Med Chem, 1978).
# The source made the active and inactive calls. No cut-off for these calls is given here.
# What was measured:
# Mus musculus = test: Toxicity in ip dosed C3H/DBA2F1 hybrid mouse allografted with mouse L1210 cells administered for 5 days measured up to 8 days; assay type: organism-based; conditions: in vivo
# In short: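 C3H/DBA2 F1 hybrid mice (18.5–22.5 g) bearing ip 10^5 L1210 cells were dosed ip once daily for 5 days, starting 24 h after inoculation, at 0.2 mL per dose. Doses were spaced 0.05 log units apart. Deaths before day 8 were taken as drug toxicity, and the dose lethal to 10% of animals (LD10) was derived.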
# L1210 = test: Antitumor activity against mouse L1210 cells allografted in C3H/DBA2F1 hybrid mouse assessed as maximum increase of host life span administered as ip for 5 days relative to control; assay type: functional
# In short: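 Mice (C3H/DBA2 F1 hybrid, 18.5–22.5 g; six per dose level) were inoculated ip with 10^5 L1210 cells. Ip treatment ran once daily on days 1–5, starting 24 h after inoculation, in 0.2 mL per dose. Doses were spaced 0.09 log units apart. ILS = T/C% − 100, significant if above 25%. Significant ILS values were regressed on log dose, and ILSmax was read at the LD10.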
# [1] = Logarithmic function of the retardation factor value of compound by reverse phase chromatography analysis; assay type: physicochemical
# In short: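 Lipophilic-hydrophilic balance read by reversed-phase TLC, using a system described in an earlier report. R_m is calculated as log(1/R_f − 1). Each quoted figure is the mean of at least three determinations.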
SMILES,LD10 (Mus musculus),ILSmax (L1210),log(ILSmax) (L1210),Rm [1]
Cl.O=C(O)CCc1ccc(Nc2c3ccccc3nc3ccccc23)cc1,125 mg/kg,163%,2.21,0.44
CCCS(=O)(=O)Nc1ccc(Nc2c3ccccc3nc3ccccc23)cc1,350 mg/kg,82%,,0.43
Cc1cccc2c(Nc3ccc(CC(=O)O)cc3)c3ccccc3nc12,95 mg/kg,80%,1.9,0.3
CCS(=O)(=O)Nc1ccc(Nc2c3ccccc3nc3cc(NC(C)=O)ccc23)cc1,28 mg/kg,115%,2.06,0.1
CC(=O)Nc1ccc2c(Nc3ccc(NS(C)(=O)=O)cc3)c3ccccc3nc2c1,19 mg/kg,145%,,-0.12
Cl.O=C(O)CCCCCCCc1ccc(Nc2c3ccccc3nc3ccccc23)cc1,95 mg/kg,75%,1.88,0.82
NC(=O)CCCCCCc1ccc(Nc2c3ccccc3nc3ccccc23)cc1,110 mg/kg,71%,1.85,0.58
CCCCCCS(=O)(=O)Nc1ccc(Nc2c3ccccc3nc3ccccc23)cc1.Cl,120 mg/kg,35%,,0.75
CS(=O)(=O)Nc1ccc(Nc2c3ccccc3nc3ccccc23)cc1,66 mg/kg,131%,,0
O=C(O)Cc1ccc(Nc2c3ccccc3nc3ccccc23)cc1,450 mg/kg,22%,1.34,0.23
CNc1ccc2c(Nc3ccc(OCCCC(=O)O)cc3)c3ccccc3nc2c1.Cl,> 500 mg/kg,30%,>1.48,0.61
NC(=O)CCc1ccc(Nc2c3ccccc3nc3ccccc23)cc1,75 mg/kg,84%,1.92,-0.17
CC(=O)Nc1ccc2c(Nc3ccc(CCCCCC(=O)O)cc3)c3ccccc3nc2c1.Cl,> 500 mg/kg,inactive,,0.54
Cl.O=C(O)CCCCCCCCCc1ccc(Nc2c3ccccc3nc3ccccc23)cc1,75 mg/kg,75%,1.88,0.86
CS(=O)(=O)O.NC(=O)CCCCCc1ccc(Nc2c3ccccc3nc3ccccc23)cc1,125 mg/kg,97%,1.99,0.41
CC(=O)Nc1ccc2c(=Nc3ccc(CCC(=O)O)cc3)c3ccccc3[nH]c2c1.Cl,145 mg/kg,,<1.3,0.27
CNc1ccc2c(Nc3ccc(CCCC(=O)O)cc3)c3ccccc3nc2c1.Cl,400 mg/kg,35%,1.54,0.67
CCCCCS(=O)(=O)Nc1ccc(Nc2c3ccccc3nc3cc(NC(C)=O)ccc23)cc1,40 mg/kg,61%,1.78,0.59
Cl.O=S(=O)(Cc1ccc(Nc2c3ccccc3nc3ccccc23)cc1)Nc1ccccn1,370 mg/kg,99%,2,-0.04
CCc1cccc2c(Nc3ccc(CC(=O)O)cc3)c3ccccc3nc12,200 mg/kg,200%,2.3,0.52
Cl.O=C(O)CCCCCc1ccc(Nc2c3ccccc3nc3ccccc23)cc1,150 mg/kg,200%,2.3,0.75
CCS(=O)(=O)Nc1ccc(Nc2c3ccccc3nc3ccccc23)cc1,330 mg/kg,98%,,0.25
NS(=O)(=O)CCc1ccc(Nc2c3ccccc3nc3ccccc23)cc1,80 mg/kg,68%,1.83,-0.2
CS(=O)(=O)O.NC(=O)CCCCCCCc1ccc(Nc2c3ccccc3nc3ccccc23)cc1,120 mg/kg,53%,1.72,0.68

SMILES,LD10 (Mus musculus),ILSmax (L1210),log(ILSmax) (L1210),Rm [1]
NC(=O)c1ccc(Nc2c3ccccc3nc3ccccc23)cc1,182 mg/kg,,<1.3,-0.25
Cl.O=C(O)CCCCCCCCc1ccc(Nc2c3ccccc3nc3ccccc23)cc1,100 mg/kg,72%,1.86,0.85
Cl.O=C(O)CCCc1ccc(Nc2c3ccccc3nc3ccccc23)cc1,190 mg/kg,213%,2.33,0.59
CNc1ccc2c(Nc3ccc(NS(C)(=O)=O)cc3OC)c3ccccc3nc2c1.Cl,1.3 mg/kg,94%,1.97,0.17
CCCS(=O)(=O)Nc1ccc(Nc2c3ccccc3nc3cc(NC(C)=O)ccc23)cc1,33 mg/kg,115%,2.06,0.3
CS(=O)(=O)O.NC(=O)Cc1ccc(Nc2c3ccccc3nc3ccccc23)cc1,55 mg/kg,64%,1.81,-0.33
CCc1cccc2c(Nc3ccc(CCC(=O)O)cc3)c3ccccc3nc12.Cl,200 mg/kg,130%,2.11,0.66
O=C(O)c1ccc(Nc2c3ccccc3nc3ccccc23)cc1,72 mg/kg,130%,2.11,0.27
NC(=O)CCCc1ccc(Nc2c3ccccc3nc3ccccc23)cc1,85 mg/kg,122%,2.09,0.09
CS(=O)(=O)O.NC(=O)CCCCCCCCc1ccc(Nc2c3ccccc3nc3ccccc23)cc1,60 mg/kg,25%,1.4,0.77
CS(=O)(=O)O.NC(=O)CCCCc1ccc(Nc2c3ccccc3nc3ccccc23)cc1,110 mg/kg,82%,1.91,0.25
O=C(O)CCCCc1ccc(Nc2c3ccccc3nc3ccccc23)cc1,125 mg/kg,187%,2.27,0.64
O=C(O)CCCCCCc1ccc(Nc2c3ccccc3nc3ccccc23)cc1,90 mg/kg,74%,1.87,0.79
CCCCS(=O)(=O)Nc1ccc(Nc2c3ccccc3nc3ccccc23)cc1,350 mg/kg,66%,,0.56
CCC(=O)Nc1ccc2c(Nc3ccc(NS(C)(=O)=O)cc3)c3ccccc3nc2c1,55 mg/kg,119%,2.08,0.15
CC(=O)Nc1ccc2c(Nc3ccc(C(=O)O)cc3)c3ccccc3nc2c1.Cl,> 500 mg/kg,inactive,,0.15
CCCCCS(=O)(=O)Nc1ccc(Nc2c3ccccc3nc3ccccc23)cc1.Cl,70 mg/kg,55%,,0.66
NS(=O)(=O)c1ccc(Nc2c3ccccc3nc3ccccc23)cc1,> 500 mg/kg,inactive,,-0.57
Cl.NS(=O)(=O)Cc1ccc(Nc2c3ccccc3nc3ccccc23)cc1,62 mg/kg,53%,1.72,-0.36
Cc1cccc2c(Nc3ccc(CCC(=O)O)cc3)c3ccccc3nc12,32 mg/kg,124%,2.09,0.46
CNc1ccc2c(Nc3ccc(NS(C)(=O)=O)cc3)c3ccccc3nc2c1.Cl,7 mg/kg,103%,2.01,-0.01
CN(C)C(=O)CCCc1ccc(Nc2c3ccccc3nc3ccccc23)cc1.Cl,52 mg/kg,,<1.3,0.68
CCCCS(=O)(=O)Nc1ccc(Nc2c3ccccc3nc3cc(NC(C)=O)ccc23)cc1,39 mg/kg,84%,1.92,0.46
CCCCCCS(=O)(=O)Nc1ccc(Nc2c3ccccc3nc3cc(NC(C)=O)ccc23)cc1,21 mg/kg,43%,1.63,0.7
